Results from ChEMBL document CHEMBL4414638, “Structure-Activity Relationship of Peptide-Conjugated Chloramphenicol for Inhibiting Escherichia coli” (J Med Chem, 2019).
In brackets after ≈: the same amount, converted by molar mass. Blank lines part the entries; values can stand above or below the molecule they belong to. Activity calls are given as the source filed them. No cut-off for these calls is given here.

What was measured:
Escherichia coli [1] = test: Antibacterial activity against Escherichia coli K-12 assessed as reduction in bacterial growth incubated for 16 hrs; type: functional; conditions: K-12, 16 h
[2] = Cytotoxicity in human HS5 cells assessed as reduction in cell viability at 0.5 to 50 uM incubated […] relative to chloramphenicol; type: cell-based
Outline: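 HS-5 cells were exposed for 24 h to conjugates and chloramphenicol at 20, 200 or 2000 μM, or to comparator antibiotics at 0.5, 5 or 50 μM, and cell viability was then read.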

HEK293 [3] = test: Cytotoxicity in human HEK293 cells assessed as reduction in cell viability at 0.5 uM […] relative to chloramphenicol; type: cell-based; conditions: hek293, 0.5 µM
Escherichia coli [4] = test: Antibacterial activity against Escherichia coli K-12 assessed as reduction in bacterial growth incubated for 16 hrs in presence of porcine liver esterase; type: functional; conditions: K-12, 16 h
Escherichia coli [5] = test: Antibacterial activity against Escherichia coli K-12 assessed as reduction in bacterial growth incubated for 16 hrs in absence of porcine liver esterase; type: functional; conditions: K-12, 16 h
[6] = Drug metabolism in Escherichia coli K-12 lysates assessed as esterase-mediated drug hydrolysis at 200 uM incubated up to 24 hrs by HPLC analysis; type: ADME, subcellular, Lysate; conditions: escherichia coli k-12, isolated protein
[7] = Drug metabolism in human HepG2 cells lysates assessed as esterase-mediated drug hydrolysis at 200 uM incubated up to 24 hrs by HPLC analysis; type: ADME, subcellular, Lysate; conditions: hepg2, 24 h
[8] = Drug metabolism in Escherichia coli K-12 lysates assessed as esterase-mediated drug hydrolysis by measuring apparent first-order rate constant at 200 uM incubated up to 24 hrs by HPLC analysis; type: ADME, subcellular, Lysate; conditions: escherichia coli k-12, isolated protein
Escherichia coli [9] = test: Antibacterial activity against ydgR gene deficient Escherichia coli assessed as reduction in bacterial growth at 0.1 to 100 uM incubated for 16 hrs; type: functional, organism-based
Escherichia coli [10] = test: Antibacterial activity against fepA gene deficient Escherichia coli assessed as reduction in bacterial growth at 0.1 to 100 uM incubated for 16 hrs; type: functional, organism-based
Escherichia coli [11] = test: Antibacterial activity against ompF gene deficient Escherichia coli assessed as reduction in bacterial growth at 0.1 to 100 uM incubated for 16 hrs; type: functional, organism-based
Escherichia coli [12] = test: Antibacterial activity against acrA gene deficient Escherichia coli assessed as reduction in bacterial cell viability at 0.1 to 100 uM incubated for 16 hrs relative to control; type: functional
Escherichia coli [13] = test: Antibacterial activity against bioH gene deficient Escherichia coli assessed as reduction in bacterial growth at 0.1 to 100 uM incubated for 16 hrs; type: functional, organism-based
Escherichia coli [14] = test: Antibacterial activity against yjfP gene deficient Escherichia coli assessed as reduction in bacterial growth at 0.1 to 100 uM incubated for 16 hrs; type: functional, organism-based
Escherichia coli [15] = test: Antibacterial activity against frsA gene deficient Escherichia coli assessed as reduction in bacterial growth at 0.1 to 100 uM incubated for 16 hrs; type: functional, organism-based
Escherichia coli [16] = test: Antibacterial activity against ybfF gene deficient Escherichia coli assessed as reduction in bacterial growth at 0.1 to 100 uM incubated for 16 hrs; type: functional, organism-based
Escherichia coli [17] = test: Antibacterial activity against yfbB gene deficient Escherichia coli assessed as reduction in bacterial growth at 0.1 to 100 uM incubated for 16 hrs; type: functional, organism-based
Escherichia coli [18] = test: Antibacterial activity against ypfH gene deficient Escherichia coli assessed as reduction in bacterial growth at 0.1 to 100 uM incubated for 16 hrs; type: functional, organism-based
Escherichia coli [19] = test: Antibacterial activity against yeiG gene deficient Escherichia coli assessed as reduction in bacterial growth at 0.1 to 100 uM incubated for 16 hrs; type: functional, organism-based
Escherichia coli [20] = test: Antibacterial activity against yqiA gene deficient Escherichia coli assessed as reduction in bacterial growth at 0.1 to 100 uM incubated for 16 hrs; type: functional, organism-based
[21] = Cytotoxicity in human HS5 cells assessed as reduction in cell viability at 20 uM to 2 mM incubated up to […]rs relative to chloramphenicol; type: cell-based
HEK293 [22] = test: Cytotoxicity in human HEK293 cells assessed as reduction in cell viability at 20 uM […] relative to chloramphenicol; type: cell-based; conditions: hek293, 20 µM
[23] = Drug metabolism in human serum assessed as formation of chloramphenicol at 200 uM at 37 degC after 2 hrs by LC-MS analysis relative to control
[24] = Drug metabolism in human serum assessed as formation of chloramphenicol at 200 uM at 37 degC after 24 hrs by LC-MS analysis relative to control

Compound: COc1cc(Cc2cnc(N)nc2N)cc(OC)c1OC [TRIMETHOPRIM]
- MIC (Escherichia coli [1]): 1 µg/mL
- Activity [2]: Non-Toxic
- Activity (HEK293 [3]): Toxic

Compound: O=C(CCC(=O)OC[C@@H](NC(=O)C(Cl)Cl)[C@H](O)c1ccc([N+](=O)[O-])cc1)NCC(=O)N[C@H](CO)C(=O)O
- MIC (Escherichia coli [1]): 20 µM
- MIC (Escherichia coli [4]): 20 µM
- MIC (Escherichia coli [5]): 20 µM (≈ 11.3 µg/mL)
- Drug metabolism [6]: Metabolite_Detected
- Drug metabolism [7]: Metabolite_Detected
- K [8]: 3.763 h⁻¹
- Activity (Escherichia coli [9]): Active
- Activity (Escherichia coli [10]): Active
- Activity (Escherichia coli [11]): Active
- Activity (Escherichia coli [12]): 30%
- Activity (Escherichia coli [13]): inactive
- Activity (Escherichia coli [14]): inactive
- Activity (Escherichia coli [15]): inactive
- Activity (Escherichia coli [16]): inactive
- Activity (Escherichia coli [17]): inactive
- Activity (Escherichia coli [18]): inactive
- Activity (Escherichia coli [19]): inactive
- Activity (Escherichia coli [20]): inactive
- Activity [21]: Non-Toxic
- Activity (HEK293 [22]): Toxic
- Drug metabolism [23]: Metabolite_Detected
- Drug metabolism [24]: Metabolite_Detected

- MIC (Escherichia coli [1]): 0.6 µg/mL
Compound: CC[C@H]1OC(=O)[C@H](C)C(=O)[C@H](C)[C@@H](O[C@@H]2O[C@H](C)C[C@H](N(C)C)[C@H]2O)[C@](C)(OC)C[C@@H](C)C(=O)[C@H](C)[C@H]2N(CCCCn3cnc(-c4cccnc4)c3)C(=O)O[C@]12C [TELITHROMYCIN]
- Activity [2]: Non-Toxic
- Activity (HEK293 [3]): Toxic

Compound: O=C(O)c1cn(C2CC2)c2cc(N3CCNCC3)c(F)cc2c1=O [CIPROFLOXACIN]
- Activity [2]: Non-Toxic
- Activity (HEK293 [3]): Toxic

- MIC (Escherichia coli [1]): 20 µM
- Drug metabolism [23]: Metabolite_Detected
- Drug metabolism [24]: Metabolite_Detected
Compound: NCCCC[C@H](NC(=O)CNC(=O)CCC(=O)OC[C@@H](NC(=O)C(Cl)Cl)[C@H](O)c1ccc([N+](=O)[O-])cc1)C(=O)O
- Activity [21]: Non-Toxic
- Activity (HEK293 [22]): Toxic

- MIC (Escherichia coli [1]): 20 µM
- Drug metabolism [23]: Metabolite_Detected
- Drug metabolism [24]: Metabolite_Detected
Compound: O=C(CCC(=O)OC[C@@H](NC(=O)C(Cl)Cl)[C@H](O)c1ccc([N+](=O)[O-])cc1)NCC(=O)NCC(=O)N[C@H](Cc1ccccc1)C(=O)O
- Activity [21]: Non-Toxic
- Activity (HEK293 [22]): Toxic

Compound: NCCCC[C@H](NC(=O)[C@H](CCCCN)NC(=O)CCC(=O)OC[C@@H](NC(=O)C(Cl)Cl)[C@H](O)c1ccc([N+](=O)[O-])cc1)C(=O)O
- MIC (Escherichia coli [1]): 200 µM
- MIC (Escherichia coli [4]): 200 µM
- MIC (Escherichia coli [5]): 200 µM (≈ 136 µg/mL)
- Drug metabolism [6]: Metabolite_Detected
- Drug metabolism [7]: Metabolite_Detected
- K [8]: 0.31 h⁻¹
- Activity (Escherichia coli [9]): Active
- Activity (Escherichia coli [10]): Active
- Activity (Escherichia coli [11]): Active
- Activity (Escherichia coli [12]): 50%
- Activity (Escherichia coli [13]): inactive
- Activity (Escherichia coli [14]): inactive
- Activity (Escherichia coli [15]): inactive
- Activity (Escherichia coli [16]): inactive
- Activity (Escherichia coli [17]): inactive
- Activity (Escherichia coli [18]): inactive
- Activity (Escherichia coli [19]): inactive
- Activity (Escherichia coli [20]): inactive
- Drug metabolism [24]: Metabolite_Detected
